Screening data: PubChem, several laboratories
In the library only some 2.6% were active in any assay of this set; here they are far more common.
TNAP act hiacc = TNAP activators at high phosphate acceptor level, primary screen, biochemical, luminescence, uHTS; purified TNAP, CDP-star luminescence, 1 M DEA, 30 min; hits give high values; 0 = EDTA background, 1 = DMSO-only activity; activation factor at 20 µM; 200,000 tested, under 10 active;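 active = activation factor at least 2 at 20 µM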
Target sequence (P05186 whole entry, looked up): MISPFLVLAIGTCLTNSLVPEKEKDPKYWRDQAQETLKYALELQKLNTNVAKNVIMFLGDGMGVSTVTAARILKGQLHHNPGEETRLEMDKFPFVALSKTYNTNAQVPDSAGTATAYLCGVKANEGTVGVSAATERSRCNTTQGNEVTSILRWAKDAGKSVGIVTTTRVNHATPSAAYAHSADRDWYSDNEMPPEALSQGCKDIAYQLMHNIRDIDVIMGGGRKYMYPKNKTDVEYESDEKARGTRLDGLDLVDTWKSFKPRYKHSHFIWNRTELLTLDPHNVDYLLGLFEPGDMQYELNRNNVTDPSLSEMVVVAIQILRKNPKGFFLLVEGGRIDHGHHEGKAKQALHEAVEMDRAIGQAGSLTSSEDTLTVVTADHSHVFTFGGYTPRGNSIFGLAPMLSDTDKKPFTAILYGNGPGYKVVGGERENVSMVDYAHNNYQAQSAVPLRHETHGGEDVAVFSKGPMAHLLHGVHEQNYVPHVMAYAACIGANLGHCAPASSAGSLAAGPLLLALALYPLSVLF
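system = human TNAP | amount = enzyme diluted 1/800 final | reagent = 100 µM CDP-star substrate | signal = luminescent substrate turnover signal | dosing = one dose, 20 µM | benchmarks = EDTA negative control, DMSO positive control | measure = activation factor | timing = 30 min reaction, room temperature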
Arbovirus anti = antivirals against arbovirus infection, primary screen, cell-based, full library, 10K replicate subset | inhibition, % at 10 µM | 0.37% of 200,000 active | arbovirus infection cell-based antiviral screen | AID 1251, 2008; in the data active = inhibition above about 30%
TNAP inh hiacc = human TNAP enzyme inhibitors, primary screen, biochemical, luminescent, high phosphate acceptor level, uHTS; 0.03% of 200,000 active; inhibition, % at 20 µM; Alkaline phosphatase, tissue-nonspecific isozyme (Homo sapiens), P05186; purified TNAP, CDP-star luminescence, 1 M DEA;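 active = over 50% inhibition of tissue-nonspecific alkaline phosphatase at 20 µM in the single-dose screen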
TNAP inh no acc = human TNAP enzyme inhibitors, primary screen, biochemical, luminescent, no phosphate acceptor, uHTS | 0.26% of 200,000 active | purified TNAP, CDP-star luminescence, 30 min | inhibition, % at 20 µM;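 active = tissue-nonspecific alkaline phosphatase inhibition above about 50% at 20 µM in the single-dose screen, limit read from the data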
WT yeast gro inh = growth inhibition of WT strain, primary screen, mitochondrial fusion inhibitor project, WT and mutant strains, chemical genetic; 2.1% of 190,000 active; inhibition, % at 10 µM; mitochondrial fusion phenotypic screen; in the data active = inhibition above about 58%; tested in S. cerevisiae
Each line names hits and unclear results; the compound was inactive in the other large screens.

Cc1ccc(NC(=O)c2cc(N3C(=O)C=CC3=O)ccc2N2CCOCC2)cc1Cl	WT yeast gro inh 66
O=C(CCCCCn1c(=S)[nH]c2ccc(N3CCOCC3)cc2c1=O)NCc1cccc(Cl)c1	none
O=C(NCC1CC1)[C@@H]1C[C@H]1[C@@H](NP(=O)(c1ccccc1)c1ccccc1)c1ccccc1	none
Cc1onc(-c2c(F)cccc2Cl)c1C(=O)Nc1sc2c(c1C(N)=O)CCC2	WT yeast gro inh 67
CCN(CC)S(=O)(=O)c1cccc2c(N(C)C)cccc12	none
Cc1nn(-c2ccccc2)c(N)c1N=Nc1ccc2ccccc2c1	WT yeast gro inh 70
COc1ccc(C(C)=O)cc1COC(=O)c1cccnc1SC	none
c1nnc(NC2=NCCCCC2)s1	none
CC(OC(=O)c1snc(C(=O)NC2CCCCC2)c1N)C(=O)NC1CCCCC1 (stereo not given)	none
COc1ccc(CCn2c(C)cc(C(=O)CSc3nnnn3-c3ccccc3)c2C)cc1	none
CC(C)(C)C(=O)Nc1ccnc(-c2cccnc2)n1	WT yeast gro inh 73
CCCCCC(=O)NNC1=NCC(Cc2cccc(Cl)c2)S1 (stereo not given)	none
C(=N\Nc1nc(Nc2ccccc2)nc(N2CCCCC2)n1)/c1ccco1	WT yeast gro inh 69
COc1cccc(C(=O)Nc2cc(-c3cn4cccnc4n3)ccc2C)c1	none
CCOC(=O)C1CCCN(c2nc(C)nc3c2oc2ccccc23)C1 (stereo not given)	none
O=C(Nc1ccccc1Oc1ccccc1)c1cc([N+](=O)[O-])ccc1Cl	WT yeast gro inh 76
O=S(=O)(Nc1ccc(Cl)cc1)c1ccc(N2CCOCC2)c(NC(=S)NC2CC2)c1	none
CCOC(=O)c1c(C)nc2c(c(SC)nn2-c2ccccc2)c1N	none
CCOC(=O)c1c(-c2cccc(C)c2)csc1NC(=O)C1CC=CCC1C(=O)O (stereo not given)	none
Cc1cc(C)c(NC(=O)CO/N=C2\CCCc3nonc32)c(C)c1	none
c1cncc(-c2noc(C34CC5CC(CC(C5)C3)C4)n2)c1	none
CC1CCCCN1C(=O)Cn1cc(/C=C2/C(=O)Nc3ccccc32)c2ccccc21 (stereo not given)	WT yeast gro inh 96
CCCCC(=O)Oc1ccccc1C1SCc2cc(C)c(C)cc2CS1	none
COc1cccc(C2Nc3ccccc3C(=O)N2O)c1O (stereo not given)	TNAP inh no acc 74
NC(=S)N/N=C\c1c(OCc2ccccc2Cl)ccc2ccccc12	WT yeast gro inh 61
CN1CCN(C(=S)NC(=O)c2ccc(Cl)cc2)CC1	Arbovirus anti 81
CCC(=C(c1ccc(OC)cc1)c1ccc(OC)cc1)c1cn(CC(O)CN(CCO)CCO)c2ccccc12 (stereo not given)	WT yeast gro inh 98
Cc1ccc(C)c(N2CCN(C(=O)C3CCN(c4nc(C)cc(C)n4)CC3)CC2)c1	WT yeast gro inh 66.5
O=C(/C=C/c1cccs1)N1CCN(c2ccccc2)CC1	none
CC[n+]1c(/C=C/c2ccc(N(C)C)cc2)ccc2ccccc21	TNAP inh hiacc 60, TNAP inh no acc 60
O=C(Nc1ccc2c(c1)OCO2)c1ccccc1SCC(=O)N1CCCC1	WT yeast gro inh 65.0
COc1cc2c(cc1NC(=O)Nc1ccccc1)oc1ccccc12	WT yeast gro inh 69
Clc1ccc(CN2CCN(c3ncnc4scc(-c5cccs5)c34)CC2)cc1	WT yeast gro inh 60
CC(C)(C)NC(=S)Nc1ccc(Br)cc1	none
C=CCNC(=S)NCCCCC1NC(=S)N(CC=C)C1=O (stereo not given)	none
CC1CN(c2nc3ccccc3nc2C(C#N)C(=O)OC2CCCCC2)CC(C)O1 (stereo not given)	WT yeast gro inh 60
CC1Cc2ccccc2N1S(=O)(=O)c1cccc(C(=O)NCCCO)c1 (stereo not given)	none
CCOc1c(OC(C)=O)ccc(/C=C/c2ccc3cccc(OC(C)=O)c3n2)c1[N+](=O)[O-]	WT yeast gro inh 65
CC1(C(=O)NCCCNc2ncc(C(F)(F)F)cc2Cl)C=CCN1C(=O)c1ccccc1 (stereo not given)	none
O=c1c2ccccc2nc(SCc2ccccc2Cl)n1Cc1ccccc1	WT yeast gro inh 69
O=C(Nn1c(SCc2cccc([N+](=O)[O-])c2)nc2ccccc2c1=O)c1ccccc1	Arbovirus anti 39
CC(C)SC1=NC(C)(C)C=C(/C=C/c2c(Cl)cccc2Cl)N1	WT yeast gro inh 66
COc1cccc(Nc2ccc(-n3ccnc3)nn2)c1	none
Cc1cccc(-n2c(C)cc(/C=C3\C(=N)N4N=C(CC(C)C)SC4=NC3=O)c2C)c1	none
Fc1ccccc1NC(=S)Nc1ccc(Br)cc1	WT yeast gro inh 61.7
CCn1c(CCCOc2ccc(Cl)cc2Cl)nnc1SCC(=O)Nc1cc(F)ccc1C	WT yeast gro inh 79
O=C(/C=C/Nc1cccc(C(F)(F)F)c1)C(F)(F)F	WT yeast gro inh 65
O=C(Nc1cc([N+](=O)[O-])ccc1Cl)C(Sc1ccccc1)c1ccccc1 (stereo not given)	none
O=C(NCCN1CCOCC1)c1ccc(F)cc1	none (no result: WT yeast gro inh)
O=C(CNCC1CCCO1)NCc1ccco1 (stereo not given)	none
Cc1n[nH]c(C)c1S(=O)(=O)N1CCOCC1	TNAP inh no acc 56.8
CCc1ccccc1NCC(=O)Nc1ccc(Cl)c(C(F)(F)F)c1	WT yeast gro inh 80
CCCOC(=O)c1ccc(Oc2coc3c(CN(CC)CC)c(O)ccc3c2=O)cc1	none
COc1cc(OC)nc(Oc2ccccc2C(=O)Oc2ccccc2Cl)n1	WT yeast gro inh 62
O=C(c1ccccc1Oc1ccc(C(F)(F)F)cc1[N+](=O)[O-])N1CCOCC1	none
O=c1c2[nH]c3ccccc3c2ncn1CCC1=CCCCC1	none
CN(C)CCCN(C(=O)c1sc2ccccc2c1Cl)c1nc2c(F)cccc2s1	none
Cc1ccc(Oc2nnc(-c3cccs3)c3ccccc23)cc1	none
Cc1nc(NC2=NCN(C3CCCCC3C)CN2)nc2ccccc12 (stereo not given)	WT yeast gro inh 86
COc1ccccc1-n1c(SCC(=O)c2ccc(O)cc2O)nc2cc([N+](=O)[O-])ccc21	WT yeast gro inh 77
Cc1cccc(/C=N/n2c(-c3ccccn3)n[nH]c2=S)c1	TNAP inh no acc 54
COCCNC(=O)c1cc(-c2cccc(OC)c2)on1	none
COC(=O)Cn1ccc(N(C)C)c(C#N)c1=O	WT yeast gro inh 60
Cc1ccc2c(C)nc(NC3=NCN(CCc4ccccc4)CN3)nc2c1	none (no result: Arbovirus anti, WT yeast gro inh)
CCOc1cccc(CNc2ccc(O)cc2)c1OCc1ccc(Cl)cc1Cl	WT yeast gro inh 66.1
COc1ccc(OC)c(S(=O)(=O)Nc2ccc(O)c(Sc3ncn[nH]3)c2)c1	TNAP inh no acc 74
COc1ccc(Cl)cc1NC(=O)c1cc(-c2ccccc2O)n[nH]1	Arbovirus anti 70
CCN1CCN(C(=O)c2oc(=O)c3ccccc3c2-c2ccc(C)cc2)CC1	none
Cc1cc(C)n2nc(CC(=O)NCc3ccccc3Cl)nc2n1	none
S=C(NCCCc1ccccc1)Nc1ccc(Cl)cc1	WT yeast gro inh 72
CCOC(=O)C1CCN(C(=O)Nc2ccccc2Cl)CC1	none
